Results pooled from the literature.
Organism: Pseudomonas aeruginosa

SMILES	test	system	setting	measurement	result
CC1(C)S[C@@H]2[C@H](NC(=O)[C@H](N)c3ccccc3)C(=O)N2[C@H]1C(=O)O	microbial growth, well diffusion	PAO1	200 µM	inhibition zone	8 mm
COc1c(C)c(OS(=O)(=O)c2ccc3ccccc3c2)c(C)c(OS(=O)(=O)c2ccc3ccccc3c2)c1C(=O)/C=C/c1ccccc1	microbial killing, broth dilution	ATCC27853		MBC	> 5000 µg/mL
O=c1cccccc1Sc1cccccc1=O	microbial growth, broth dilution	ATCC27853		MIC80	> 71.4 µM
O=C(O)c1cn(C2CC2)c2cc(N3CCNCC3)c(F)cc2c1=O	microbial growth, disc diffusion		100 µg/mL, 24 h	inhibition zone	16 mm
CCN1CCN(C(=O)N[C@@H](C(=O)N[C@@H]2C(=O)N3[C@@H]2SC(C)(C)[C@@H]3C(=O)O)c2ccccc2)C(=O)C1=O	microbial growth, well diffusion	PAO1	200 µM	inhibition zone	19 mm
O=c1cccccc1SSc1cccccc1=O	microbial growth, broth dilution	ATCC27853		MIC80	> 71.4 µM
CC1(C)SC2C(NC(=O)C(NC(=O)C3=C(O)C4CCCN4C3=O)c3ccccc3)C(=O)N2C1C(=O)O (centres unmarked)	microbial growth, well diffusion	PAO1	200 µM	inhibition zone	12 mm
O=c1cccccc1S	microbial growth, broth dilution	ATCC27853		MIC80	> 71.4 µM
COc1cc(C=CC(=O)CC(c2ccc([N+](=O)[O-])cc2)n2ccnc2)ccc1O (centres unmarked)	microbial growth, disc diffusion	ATCC27853	250 µg/mL	inhibition zone	6 mm
COc1c(C)c(OCc2ccccc2)c(C)c(O)c1C(=O)/C=C/c1ccccc1	microbial killing, broth dilution	ATCC27853		MBC	> 5000 µg/mL
COc1cc(C=Cc2cc(-c3ccc(N(C)C)cc3)nc(O)n2)ccc1O	microbial growth, disc diffusion	ATCC27853	500 µg/mL	inhibition zone	7.67 mm
O=C(Cc1ccccc1)Sc1cccccc1=O	microbial growth, broth dilution	ATCC27853		MIC80	> 71.4 µM
CC1(C)S[C@@H]2[C@H](NC(=O)[C@H](N)c3ccc(O)cc3)C(=O)N2[C@H]1C(=O)O	microbial growth, disc diffusion	ATCC27853	250 µg/mL	inhibition zone	9.38 mm
CCCCCCCC(=O)Oc1c(C)c(O)c(C(=O)/C=C/c2ccccc2)c(OC)c1C	microbial killing, broth dilution	ATCC27853		MBC	> 5000 µg/mL
COc1cc(C=CC(=O)CC(c2ccc(N(C)C)cc2)n2ccnc2)ccc1O (centres unmarked)	microbial growth, disc diffusion	ATCC27853	500 µg/mL	inhibition zone	23.3 mm
COc1c(C)c(OC)c(C(=O)/C=C/c2ccccc2)c(OC)c1C	microbial killing, broth dilution	ATCC27853		MBC	> 5000 µg/mL
CC(C)CC1NC(=O)C(C(=O)NC(C(=O)NC2C(=O)N3C2SC(C)(C)C3C(=O)O)c2ccccc2)=C1O (centres unmarked)	microbial growth, well diffusion	PAO1	200 µM	inhibition zone	11.7 mm
C#CCCCCCCCCC=CCC(O)CC(O)CO (centres unmarked)	microbial growth, broth dilution	ATCC27853		IC50	> 200 µg/mL
COc1cc(Cc2cnc(N)nc2N)cc(OC)c1OC	microbial killing, broth dilution		48 h	MBC	16 µg/mL
COc1c(C)c(OC(C)=O)c(C)c(OC(C)=O)c1C(=O)/C=C/c1ccccc1	microbial killing, broth dilution	ATCC27853		MBC	> 5000 µg/mL
CN[C@H](CC(C)C)C(=O)N[C@H]1C(=O)N[C@@H](CC(N)=O)C(=O)N[C@H]2C(=O)N[C@H]3C(=O)N[C@H](C(=O)N[C@H](C(=O)O)c4cc(O)cc(O)c4-c4cc3ccc4O)[C@H](O)c3ccc(c(Cl)c3)Oc3cc2cc(c3O[C@@H]2O[C@H](CO)[C@@H](O)[C@H](O)[C@H]2O[C@H]2C[C@](C)(N)[C@H](O)[C@H](C)O2)Oc2ccc(cc2Cl)[C@H]1O	microbial killing, broth dilution	ATCC9027		MBC	> 128 µM
Cc1cc(N)c2ccccc2[n+]1CCCCCCCCCC[n+]1c(C)cc(N)c2ccccc21	microbial growth, disc diffusion		50 µg/disc	inhibition zone	0 mm
COc1cc(C=Cc2cc(-c3ccccc3)nc(O)n2)ccc1O	microbial growth, disc diffusion	ATCC27853	250 µg/mL	inhibition zone	6 mm
COc1c(C)c(OC(=O)c2ccccc2)c(C)c(O)c1C(=O)/C=C/c1ccccc1	microbial killing, broth dilution	ATCC27853		MBC	> 5000 µg/mL
C=CCCCCCCCCCCCC(O)CC(O)CO (centres unmarked)	microbial growth, broth dilution	ATCC27853		IC50	> 200 µg/mL
CCCCCCCCCC(=O)Oc1c(C)c(O)c(C(=O)/C=C/c2ccccc2)c(OC)c1C	microbial killing, broth dilution	ATCC27853		MBC	> 5000 µg/mL
CC1(C)S[C@@H]2[C@H](NC(=O)C(C(=O)O)c3ccccc3)C(=O)N2[C@H]1C(=O)O (some centres unmarked)	microbial growth, well diffusion	PAO1	200 µM	inhibition zone	9.3 mm
COc1c(C)c(OC(C)=O)c(C)c(O)c1C(=O)/C=C/c1ccccc1	microbial killing, broth dilution	ATCC27853		MBC	> 5000 µg/mL
O=C(Sc1cccccc1=O)c1ccc(C(F)(F)F)cc1	microbial growth, broth dilution	ATCC27853		MIC80	> 71.4 µM
